The values that follow come from ChEMBL document CHEMBL1158756, “Hassallidin A, a glycosylated lipopeptide with antifungal activity from the cyanobacterium Hassallia sp” (2005).

Values after ≈ are worked out from the molar mass of the structure shown. Active and inactive are the calls of the source. Positions of bridges follow the written chain, without caps; N, C: chain ends. Non-standard residues stand in square brackets, D forms with d. Residues, ends and D or L forms follow the SMILES beside them. *: point of attachment. X2 = OC[C@H]1O[C@@H](*)[C@@H](O)[C@@H](O)[C@@H]1O; NMeT = CN[C@H](C(=O)O)[C@@H](C)O; X1 = CCCCCCCCCCCC(O)C(O)C(=O)*; Dhb = C/C=C(\N)C(=O)O

Experiment [1] deals with Candida albicans. Briefly: Antifungal activity against Candida albicans at 10 ug by disk diffusion assay. Format: functional, organism-based. In a few lines:
(§1)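 Disk diffusion on malt agar plates; each disk carried 10 µg in 30 µL of 50% MeOH.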
A general note: In agar diffusion tests the substance spreads into inoculated agar from a disc or well.

For experiment [2], the system named is Penicillium sp. As to the kind of experiment: Antifungal activity against Penicillium sp. at 10 ug by disk diffusion assay. Format: functional, organism-based. The method, boiled down: as §1
Experiment [3] concerns Bacillus subtilis. Briefly: Antimicrobial activity against Bacillus subtilis at 10 ug by disk diffusion assay. Format: functional, organism-based. The method, boiled down: (§2)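 Disk diffusion on LB-agar plates; each disk carried 10 µg in 30 µL of 50% MeOH.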
Experiment [4] relates to Streptomyces. Briefly: Antimicrobial activity against Streptomyces versicolor at 10 ug by disk diffusion assay. Format: functional, organism-based. The method, boiled down: as §2
The subject of experiment [5] is Aspergillus niger. As to the kind of experiment: Antifungal activity against Aspergillus niger at 10 ug by disk diffusion assay. Format: functional, organism-based. In a few lines:
as §1

Experiment [6] relates to Aspergillus fumigatus. As to the kind of experiment: Antifungal activity against Aspergillus fumigatus after 48 hrs. Format: functional. In a few lines:
(§3)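 Broth microdilution in RPMI-1640; each well held 240 µL medium, 10 µL inoculum (prepared per NCCLS guidelines) and 50 µL of test solution in 50% MeOH. The test solution was a 2-fold series from a 92 µg/mL stock, 4.6 down to 0.14 µg per 50 µL. A drug-free well served as control. Incubation at 35 °C, 24 h for C. albicans and 48 h for A. fumigatus. Growth was read as OD595. MIC was the highest dilution well free from growth. Run in triplicate.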

Experiment [7] deals with Aspergillus fumigatus. Briefly: Antifungal activity against Aspergillus fumigatus at 10 ug by disk diffusion assay. The experiment is classed as functional, organism-based. In a few lines: as §1
Experiment [8] deals with Escherichia coli. Briefly: Antimicrobial activity against Escherichia coli at 10 ug by disk diffusion assay. Format: functional, organism-based. In a few lines:
as §2

Experiment [9] deals with Candida albicans. As to the kind of experiment: Antifungal activity against Candida albicans after 24 hrs. The experiment is classed as functional. In a few lines:
as §3

In experiment [10] the test system is Nakaseomyces glabratus. As to the kind of experiment: Antifungal activity against Candida glabrata at 10 ug by disk diffusion assay. Format: functional, organism-based. The method, boiled down: as §1
For experiment [11], the system named is Ustilago maydis. As to the kind of experiment: Antifungal activity against Ustilago maydis at 10 ug by disk diffusion assay. The settings on record: Mycosarcoma maydis. Format: functional, organism-based. The method, boiled down:
as §1

The test system of experiment [12] is Fusarium sambucinum. As to the kind of experiment: Antifungal activity against Fusarium sambucinum at 10 ug by disk diffusion assay. The experiment is classed as functional, organism-based. The method, boiled down: as §1

Broadly, the MIC is the smallest concentration in the dilution series that meets the test's criterion for growth inhibition. Read a low MIC as greater potency. With `C/C=C1\NC(=O)[C@H](Cc2ccc(O)cc2)NC(=O)[C@H]([C@@H](C)O)NC(=O)[C@@H](NC(=O)[C@@H](NC(=O)C(O)C(O)CCCCCCCCCCC)[C@@H](C)O)[C@@H](C)OC(=O)[C@H](CCC(N)=O)NC(=O)[C@H]([C@@H](C)O[C@@H]2O[C@H](CO)[C@@H](O)[C@H](O)[C@@H]2O)N(C)C(=O)CNC(=O)[C@H](CCC(N)=O)NC1=O` (some centres not stated) [HASSALLIDIN A] (X1-TTTY[Dhb]QG[NMeT](X2)Q; ester 2-C), the outcome in experiment [1], in [2], in experiment [5], in [7], in experiment [10] and in experiment [11] was Active. Also, in [12], the result was Active. For the same molecule, the outcome in [3], in [4] and in experiment [8] was inactive. The minimum inhibitory concentration (MIC) in [6] and in [9] was 4.8 µg/mL (≈ 3.47 µM) throughout.
